Laboratory results taken from ChEMBL document CHEMBL3272083, “Antiinflammatory and analgesic diastereoisomeric derivatives of indan-5-acetic acid” (J Med Chem, 1978).

Tests used:
Rattus norvegicus [1] = experiment: Analgesic activity in po dosed rat assessed as inhibition of phenylbenzoquinone-induced writhing administered in 1% w/v arabic gum; assay type: functional
Procedure, shortened: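 Oral dosing in 1% w/v arabic gum vehicle. Read-out was antagonism of writhing produced by phenylbenzoquinone. ED50 with 95% confidence limits was calculated by Bliss's method.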

[2] = (§1) Gastrointestinal toxicity in po dosed rat assessed as ulcerogenic activity after 6 hrs administered in 1% w/v arabic gum; assay type: organism-based; details: in vivo, read-out: UD50
Procedure, shortened: (§2)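 Fasted rats dosed orally, compound suspended in 1% w/v arabic gum. Stomachs examined 6 h after dosing; gastric ulcer intensity graded on a 0–3 scale. The 50% ulcerogenic dose (UD50) was read graphically.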

Rattus norvegicus [3] = experiment: Antiinflammatory activity in po dosed rat assessed as inhibition of carrageenan-induced edema administered in 1% w/v arabic gum; assay type: functional
Procedure, shortened: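 Given orally in 1% w/v arabic gum vehicle. Read-out was carrageenan-induced edema. ED50 and 95% confidence limits were derived by Bliss's method.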

Rattus norvegicus [4] = experiment: as §1; assay type: organism-based; details: in vivo, 6 h; procedure, shortened: as §2
[5] = Rattus norvegicus, po, read-out: ED50

Row | Structure (SMILES) | ED50 (Rattus norvegicus [1]; [5]) [mg/kg] | TD50 at 6 h [2] [mg/kg] | ED50 (Rattus norvegicus [3]; [5]) [mg/kg] | ED50 (Rattus norvegicus [1]) [mg/kg] | UD50 (Rattus norvegicus [4]) [mg/kg] | ED50 (Rattus norvegicus [3]) [mg/kg]
1 | CC(C)[C@@H]1Cc2ccc([C@H](C)C(=O)O)cc2C1 | 9 | – | – | – | – | –
2 | CC1Cc2ccc(CC(=O)O)cc2C1 (racemic) | 175 | – | – | – | – | –
3 | CCC1Cc2ccc(CC(=O)O)cc2C1 (racemic) | 104 | 125 | > 256 | – | – | –
4 | CC(C)C1Cc2ccc(CC(=O)O)cc2C1 (racemic) | 57 | 335 | 155 | – | – | –
5 | CC1Cc2ccc(C(C)C(=O)[O-])cc2C1.[Na+] (racemic) | 24 | – | – | – | – | –
6 | CCC1Cc2ccc(C(C)C(=O)O)cc2C1 (racemic) | 6 | 65 | 36 | – | – | –
7 | CC(C(=O)O)c1ccc2c(c1)CC(C(C)C)C2 (racemic) [ISOPROFEN] | 9 | 62 | 29 | – | – | –
8 | CC(C(=O)O)c1ccc2c(c1)CC(C(C)C)C2 (single isomer, unassigned; (+)) [ISOPROFEN] | – | – | – | 10 | 46 | 24
9 | CC(C(=O)O)c1ccc2c(c1)CC(C(C)C)C2 (single isomer, unassigned; (-)) [ISOPROFEN] | – | – | – | 17 | 87 | 32
10 | CC(C)Cc1ccc(C(C)C(=O)O)cc1 (centres undefined) [IBUPROFEN] | 17 | 40 | 44 | – | – | –
